The text below walks through data of ChEMBL document CHEMBL4033667, “Design, synthesis, and identification of a novel napthalamide-isoselenocyanate compound NISC-6 as a dual Topoisomerase-IIα and Akt pathway inhibitor, and evaluation of its anti-melanoma activity” (Eur J Med Chem, 2017).

In experiment [1] the test system is UACC-903. Kind of experiment: Induction of apoptosis in human UACC-903 cells assessed as early apoptotic cells at 10 uM after 24 hrs by Annexin-V/7-AAD staining-based fluorescence assay (reference value: 13.15%). It is filed as functional.
The test system of experiment [2] is UACC-903. Kind of experiment: Induction of apoptosis in human UACC-903 cells assessed as viable cells at 10 uM after 24 hrs by Annexin-V/7-AAD staining-based fluorescence assay (reference value: 83.90%). It is filed as functional. As to conditions: UACC-903, 24 h, read-out: Activity.
The subject of experiment [3] is UACC-903. Kind of experiment: Induction of apoptosis in human UACC-903 cells assessed as increase in caspase 3/7 activity by measuring late apoptotic cells at 5 uM after 24 hrs by 7-AAD staining-based fluorescence assay (reference value: 6.08%). The experiment is classed as functional. The gist of the method: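 Muse caspase-3/7 kit on UACC903 cells after 24 h at given doses or DMSO. Cell-permeant NucView DEVD-linked DNA dye fluoresces after cleavage by active caspase 3/7. 7-AAD marks cells with compromised membranes. Gates: live, early apoptotic (caspase+/7-AAD−), late apoptotic (both +), necrotic (7-AAD+ only).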

Experiment [4] has as its system CHL-1. Kind of experiment: Potency index, ratio of PLX-4032 IC50 to test compound IC50 for human CHL-1 cells harboring wild type BRAF after 72 hrs. The experiment is classed as functional.
For experiment [5], the species on record is Homo sapiens. As to the kind of experiment: Inhibition of DNA topoisomerase 2 in human UACC-903 cells assessed as increase in H2AX phosphorylation at 5 uM after 6 hrs by DAPI staining-based immunocytochemistry analysis. The experiment is classed as cell-based. The essentials: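 UACC903 cells (1.6 × 10^5) on coverslips overnight, then 5 µM or DMSO for 6 h. Fixed in 4% formaldehyde and blocked 1 h (0.3% Triton X-100, 5% donkey serum). Anti-p-H2A.X 1:500 overnight at 4 °C, then Alexa Fluor 488 secondary 1:500 with phalloidin for 1 h. DAPI mounting, imaged at 60X.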

In experiment [6] the test system is UACC-903. Kind of experiment: Antitumor activity against human UACC-903 cells xenografted in Harlan Sprague Dawley mouse assessed as reduction in tumor burden at 0.6 umole, ip administered 3 times a week measured on day 40 relative to vehicle-treated control. The experiment is classed as functional. More on the design: scale not given: the % may be the effect or the level left. The gist of the method: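 5×10^6 UACC 903 cells in 0.2 mL DMEM/10% FBS injected s.c. into both flanks of 4-6 week female athymic nude mice. From day 6, randomised groups (5 mice, 2 tumours each) received i.p. DMSO or 0.6 µmole in DMSO (100 µL) three times weekly. Caliper tumour volume and body weight taken thrice weekly to day 40; mean ± SEM.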
On the technique in general: A xenograft is tissue or cells of one species grown in another, often human tumour cells in immunodeficient mice.

For experiment [7], the system named is UACC-903. Kind of experiment: Induction of apoptosis in human UACC-903 cells assessed as viable cells at 5 uM after 24 hrs by Annexin-V/7-AAD staining-based fluorescence assay (reference value: 83.90%). As to conditions: UACC-903, 24 h, read-out: Activity. The experiment is classed as functional.
Experiment [8] addresses RAC-alpha serine/threonine-protein kinase (Homo sapiens) (UniProt P31749). Kind of experiment: Inhibition of Akt-phosphorylation in human UACC-903 cells after 24 hrs by Western blot analysis. It is filed as cell-based. The gist of the method: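 UACC903 cells treated with increasing doses for 24 h, then lysed in RIPA with protease and phosphatase inhibitors and spun 15,000 rpm for 10 min. Lysates resolved on 4-12% gel, moved to PVDF and probed for phospho-Akt and pan-Akt. β-actin served as loading control; detection by ECL.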
(A western blot detects proteins with antibodies after separation by electrophoresis.)

The structures appear in SMILES notation. Calls of active or inactive are those of the source. No cut-off for these calls is given here.

RAC-alpha serine/threonine-protein kinase (Homo sapiens), sequence (P31749 whole entry): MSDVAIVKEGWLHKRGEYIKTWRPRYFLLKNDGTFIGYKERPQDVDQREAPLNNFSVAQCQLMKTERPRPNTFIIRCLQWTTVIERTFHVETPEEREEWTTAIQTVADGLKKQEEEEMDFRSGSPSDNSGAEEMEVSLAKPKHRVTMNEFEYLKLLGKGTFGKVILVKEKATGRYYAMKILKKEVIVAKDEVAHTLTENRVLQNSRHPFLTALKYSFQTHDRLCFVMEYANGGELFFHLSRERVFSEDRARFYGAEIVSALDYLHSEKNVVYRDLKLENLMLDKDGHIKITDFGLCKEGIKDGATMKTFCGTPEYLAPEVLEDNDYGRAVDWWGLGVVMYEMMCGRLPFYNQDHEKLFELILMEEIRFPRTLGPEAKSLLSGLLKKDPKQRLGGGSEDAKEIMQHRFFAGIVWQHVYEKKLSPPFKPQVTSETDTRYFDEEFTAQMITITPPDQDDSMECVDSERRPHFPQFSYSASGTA

As for `O=C1c2cccc3cccc(c23)C(=O)N1CCCCCCN=C=[Se]`, the Activity in experiment [1] was found to be 35%; in experiment [3], 9.86%; in experiment [6], 69%. Further, the viability at 10 µM in experiment [2] is 49.1%. In addition, the “Ratio IC50” value in experiment [4] is 15. The inhibition entry in experiment [5] is “Active”. Besides, the viability at 5 µM in experiment [7] was determined as 83.2%. In addition, the inhibition entry in experiment [8] was “Dose-dependent effect”.
